According to publication PMC9295256 (Journal of medicinal chemistry, 2021):
Where two headings read alike, the source gives them in different places. Values belong to the molecule of their own block, whether it stands above or below them.

Key:
recombinant rat Nln = recombinant rat Nln (Rattus norvegicus, UniProt P42676); experiment: Nln activation, continuous quenched fluorescence substrate; type: biochemical; details: for increase in potency over the least active hit / increase in potency over the most active hit: A50 ratio
recombinant rat Nln, sequence (P42676 38-704): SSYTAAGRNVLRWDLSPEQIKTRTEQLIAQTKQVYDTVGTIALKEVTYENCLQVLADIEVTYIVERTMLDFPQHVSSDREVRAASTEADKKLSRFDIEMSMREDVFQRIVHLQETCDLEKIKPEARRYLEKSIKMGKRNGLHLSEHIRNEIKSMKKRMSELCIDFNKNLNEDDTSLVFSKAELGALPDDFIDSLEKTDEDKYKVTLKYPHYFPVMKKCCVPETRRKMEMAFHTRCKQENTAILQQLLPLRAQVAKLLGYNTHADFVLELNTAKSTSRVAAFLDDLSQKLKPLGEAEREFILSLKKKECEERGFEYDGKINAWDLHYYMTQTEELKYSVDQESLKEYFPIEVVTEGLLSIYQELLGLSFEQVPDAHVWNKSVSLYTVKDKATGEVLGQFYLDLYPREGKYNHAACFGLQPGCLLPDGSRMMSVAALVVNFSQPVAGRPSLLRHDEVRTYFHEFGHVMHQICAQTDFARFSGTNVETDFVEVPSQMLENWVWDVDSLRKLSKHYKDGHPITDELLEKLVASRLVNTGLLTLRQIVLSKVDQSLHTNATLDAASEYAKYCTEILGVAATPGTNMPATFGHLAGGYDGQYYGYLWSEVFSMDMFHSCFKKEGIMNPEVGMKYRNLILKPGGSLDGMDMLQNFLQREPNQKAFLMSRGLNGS

[1] = Brain protein binding, rapid equilibrium dialysis; type: in vitro ADME; details: mouse, mouse brain homogenate (dilution factor D = 5)
Summary of the method: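 Mouse brain homogenate spiked to 500 ng/mL final (from a 10 µg/mL aqueous dilution of DMSO solution) was dialysed against DPBS across an 8 kDa cutoff membrane for 4 h at 37 °C with 250 rpm orbital shaking. Both chambers were sampled and quantified by LC–MS/MS. fu,d = receiver/donor, corrected to undiluted fu with D = 5. Done in triplicate.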

[2] = type: in vitro ADME, mouse
[3] = system: co-culture of primary mouse astrocytes and immortalized mouse endothelial cells (bEnd3); type: in vitro ADME; details: ratio of Pe values
human TOP = human TOP (Homo sapiens, UniProt P52888); experiment: Peptidase selectivity: thimet oligopeptidase, fluorogenic substrate; type: biochemical; details: eight-point concentration–response up to 300 μM; substrate 15 μM
human TOP, sequence (P52888 whole entry): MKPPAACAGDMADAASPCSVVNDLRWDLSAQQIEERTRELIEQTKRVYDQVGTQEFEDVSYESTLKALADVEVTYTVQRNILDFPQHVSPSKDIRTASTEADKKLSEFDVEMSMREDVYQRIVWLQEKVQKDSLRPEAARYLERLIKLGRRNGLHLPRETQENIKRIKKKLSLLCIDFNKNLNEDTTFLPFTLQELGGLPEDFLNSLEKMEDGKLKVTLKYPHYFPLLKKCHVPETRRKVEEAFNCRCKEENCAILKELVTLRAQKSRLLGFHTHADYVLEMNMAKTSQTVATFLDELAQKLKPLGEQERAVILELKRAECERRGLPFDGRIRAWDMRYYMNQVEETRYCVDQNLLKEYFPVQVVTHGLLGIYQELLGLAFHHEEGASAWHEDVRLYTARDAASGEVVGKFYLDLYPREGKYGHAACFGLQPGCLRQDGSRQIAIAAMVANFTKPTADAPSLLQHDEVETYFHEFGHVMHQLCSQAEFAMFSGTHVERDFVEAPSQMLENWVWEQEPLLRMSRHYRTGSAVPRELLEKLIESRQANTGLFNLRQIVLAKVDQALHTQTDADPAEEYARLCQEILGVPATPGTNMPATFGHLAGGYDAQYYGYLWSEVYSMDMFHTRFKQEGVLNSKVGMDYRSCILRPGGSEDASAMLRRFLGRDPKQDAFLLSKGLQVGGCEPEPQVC

human NEP = human NEP (Homo sapiens, UniProt P08473); experiment: Peptidase selectivity: neprilysin, fluorogenic substrate; type: biochemical; details: eight-point concentration–response up to 300 μM; substrate 10 μM
human NEP, sequence (P08473 whole entry): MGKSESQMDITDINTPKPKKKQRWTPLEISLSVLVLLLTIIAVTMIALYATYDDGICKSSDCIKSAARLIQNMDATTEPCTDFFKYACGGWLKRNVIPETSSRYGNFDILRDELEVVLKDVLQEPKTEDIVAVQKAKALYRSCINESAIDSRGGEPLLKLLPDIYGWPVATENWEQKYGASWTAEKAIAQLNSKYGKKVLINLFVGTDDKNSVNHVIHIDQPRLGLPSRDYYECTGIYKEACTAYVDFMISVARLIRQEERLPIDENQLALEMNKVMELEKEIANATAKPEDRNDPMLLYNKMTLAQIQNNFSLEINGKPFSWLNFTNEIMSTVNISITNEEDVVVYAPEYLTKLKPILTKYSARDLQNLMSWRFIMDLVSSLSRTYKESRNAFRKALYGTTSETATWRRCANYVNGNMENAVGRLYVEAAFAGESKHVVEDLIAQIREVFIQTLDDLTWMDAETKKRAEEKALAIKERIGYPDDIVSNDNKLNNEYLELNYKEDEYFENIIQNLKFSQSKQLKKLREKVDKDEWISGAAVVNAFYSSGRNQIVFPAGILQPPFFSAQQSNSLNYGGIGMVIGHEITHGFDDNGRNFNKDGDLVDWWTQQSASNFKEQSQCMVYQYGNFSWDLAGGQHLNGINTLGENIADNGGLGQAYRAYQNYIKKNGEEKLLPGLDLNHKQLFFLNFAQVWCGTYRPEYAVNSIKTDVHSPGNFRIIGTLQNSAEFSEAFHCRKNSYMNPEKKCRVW

human ACE2 = human ACE2 (Homo sapiens, UniProt Q9BYF1); experiment: Peptidase selectivity: ACE2, fluorogenic substrate; type: biochemical; details: eight-point concentration–response up to 300 μM; substrate 10 μM
human ACE2, sequence (Q9BYF1 18-805): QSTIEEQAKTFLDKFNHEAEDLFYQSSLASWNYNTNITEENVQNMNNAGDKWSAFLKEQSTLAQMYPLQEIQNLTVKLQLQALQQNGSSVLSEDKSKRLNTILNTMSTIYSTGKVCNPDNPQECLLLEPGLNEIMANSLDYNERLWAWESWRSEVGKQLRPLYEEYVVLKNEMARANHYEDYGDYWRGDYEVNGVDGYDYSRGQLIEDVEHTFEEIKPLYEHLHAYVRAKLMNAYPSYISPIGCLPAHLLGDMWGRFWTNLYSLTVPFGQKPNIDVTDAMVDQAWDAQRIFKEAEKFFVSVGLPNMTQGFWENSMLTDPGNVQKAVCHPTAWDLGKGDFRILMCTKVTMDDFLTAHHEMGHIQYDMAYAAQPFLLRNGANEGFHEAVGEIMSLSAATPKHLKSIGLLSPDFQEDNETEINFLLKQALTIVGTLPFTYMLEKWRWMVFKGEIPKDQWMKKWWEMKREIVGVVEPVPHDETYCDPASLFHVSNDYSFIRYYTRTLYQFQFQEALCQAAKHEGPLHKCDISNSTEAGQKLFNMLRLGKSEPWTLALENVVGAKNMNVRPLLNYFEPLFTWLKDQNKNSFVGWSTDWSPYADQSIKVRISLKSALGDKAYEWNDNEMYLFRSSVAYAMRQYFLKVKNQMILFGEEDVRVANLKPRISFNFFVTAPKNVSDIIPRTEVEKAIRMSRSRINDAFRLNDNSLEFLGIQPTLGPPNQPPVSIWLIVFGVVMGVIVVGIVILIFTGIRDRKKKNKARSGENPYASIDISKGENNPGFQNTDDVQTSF
Summary of the method: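 Recombinant human ACE2 was tested in artificial CSF at 37 °C with a 10 min preincubation of enzyme and test compound (from 30–50 mM DMSO stocks). Mca-Ala-Pro-Lys(Dnp) (10 µM) started the reaction, and fluorescence (320 nm excitation, 405 nm emission) was followed continuously for 20 min; n = 4.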

[4] = molecular target: human angiotensin-converting enzyme (Homo sapiens, UniProt P12821); experiment: Peptidase selectivity: ACE, fluorogenic substrate; type: biochemical; details: eight-point concentration–response up to 300 μM; substrate 10 μM
human angiotensin-converting enzyme, sequence (P12821 30-1306): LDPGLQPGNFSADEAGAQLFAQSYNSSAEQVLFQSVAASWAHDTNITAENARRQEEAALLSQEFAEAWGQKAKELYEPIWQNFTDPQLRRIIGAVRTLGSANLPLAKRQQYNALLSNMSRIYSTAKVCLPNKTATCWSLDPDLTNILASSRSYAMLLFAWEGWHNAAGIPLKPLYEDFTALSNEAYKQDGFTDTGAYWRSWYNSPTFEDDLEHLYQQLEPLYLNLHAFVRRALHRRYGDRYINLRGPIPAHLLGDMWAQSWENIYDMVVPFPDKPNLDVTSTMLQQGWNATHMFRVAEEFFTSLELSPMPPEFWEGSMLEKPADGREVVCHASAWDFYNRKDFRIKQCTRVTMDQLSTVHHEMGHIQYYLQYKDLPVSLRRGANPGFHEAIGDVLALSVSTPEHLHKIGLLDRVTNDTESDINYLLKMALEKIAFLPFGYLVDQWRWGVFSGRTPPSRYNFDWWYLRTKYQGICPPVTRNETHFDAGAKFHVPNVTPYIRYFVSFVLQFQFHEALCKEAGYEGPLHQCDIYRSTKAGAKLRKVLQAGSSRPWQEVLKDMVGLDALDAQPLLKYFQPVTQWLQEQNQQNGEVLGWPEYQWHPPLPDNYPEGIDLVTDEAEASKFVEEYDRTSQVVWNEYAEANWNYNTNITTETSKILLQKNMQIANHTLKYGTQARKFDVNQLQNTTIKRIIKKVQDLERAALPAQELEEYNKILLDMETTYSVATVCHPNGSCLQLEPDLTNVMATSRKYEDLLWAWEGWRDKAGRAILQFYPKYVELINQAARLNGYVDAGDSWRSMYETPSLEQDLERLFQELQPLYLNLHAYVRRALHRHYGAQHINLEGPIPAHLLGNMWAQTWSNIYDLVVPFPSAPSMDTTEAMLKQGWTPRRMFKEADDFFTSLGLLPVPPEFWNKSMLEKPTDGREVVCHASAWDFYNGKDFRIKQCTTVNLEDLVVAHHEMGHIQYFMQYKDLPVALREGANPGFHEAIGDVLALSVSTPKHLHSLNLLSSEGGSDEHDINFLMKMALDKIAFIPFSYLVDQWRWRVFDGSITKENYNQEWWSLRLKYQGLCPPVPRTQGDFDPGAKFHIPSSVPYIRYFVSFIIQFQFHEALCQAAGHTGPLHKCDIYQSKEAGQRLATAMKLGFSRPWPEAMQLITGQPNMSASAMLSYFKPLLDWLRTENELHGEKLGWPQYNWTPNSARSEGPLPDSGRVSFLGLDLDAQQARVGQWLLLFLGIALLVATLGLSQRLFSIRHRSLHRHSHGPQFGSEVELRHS
Summary of the method: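 Continuous fluorogenic assay with recombinant human ACE in artificial CSF at 37 °C. Test compound (from 30–50 mM DMSO stocks) was preincubated with enzyme for 10 min. The reaction was started with Mca-[…]Dnp)-OH (10 µM), and fluorescence (ex 320/em 405 nm) was read continuously for 20 min; n = 4.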

[5] = molecular target: Rat recombinant neurolysin (Rattus norvegicus, UniProt P42676); experiment: Hydrolysis of endogenous substrates BK and NT by Nln, LC-MS/MS; type: biochemical; details: compound 10 or 30 μM, Nln 0.5 nM; for hydrolysis of BK by Nln, formation of BK-(1–5): BK 20 μM; for hydrolysis of NT by Nln, formation of NT-(1–10): NT 20 μM
Rat recombinant neurolysin, sequence (P42676 38-704): as the sequence (P42676 38-704) above
Summary of the method: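 In-house recombinant rat Nln (0.5 nM) was preincubated 10 min at 37 °C with test compound (10 or 30 µM), then given bradykinin (20 µM) for a further 10 min at 37 °C. BK-(1–5) was quantified by LC–MS/MS (water/acetonitrile with 0.1% formic acid gradient, column 40 °C) as a peak-area ratio to internal standard; n = 3.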

[6] = 100% = normal enzyme turnover, mean of n = 4, 95% CI in parentheses
[7] = CD-1 (source of the primary astrocytes), mouse

Molecule: N[C@@H](Cc1c[nH]cn1)C(=O)Nc1cccc2cccnc12 [Compound 11a, (S)-2-Amino-3-(1H-imidazol-4-yl)-N-(quinolin-8-yl)propanamide]
Amax, maximum % activation achieved (95% CI) (recombinant rat Nln; [6]): 281.2 (266.7 to 297.1) %
increase in potency over the least active hit (recombinant rat Nln): > 30 fold
increase in potency over the most active hit (recombinant rat Nln): > 10 fold
mean Amax of the two enantiomers (recombinant rat Nln; mean over L and D enantiomer): 285%
fraction unbound at 4 h, 500 ng/mL [1]: 0.062 ± 0.011
Papp A→B at 120 min, 10 μg/mL [2, 7]: 19 ×10⁻⁶ cm/s
increase in BBB permeability / brain penetration over hit compounds 1 and 4 [3]: 4–5 fold
effect on catalytic activity of TOP (human TOP): No appreciable inhibition
effect on catalytic activity of NEP (human NEP): None of the three compounds showed appreciable inhibition
effect on catalytic activity of ACE2 (human ACE2): inhibition of ACE2 at high concentrations
effect on catalytic activity of ACE [4]: inhibition of ACE at high concentration
hydrolysis of BK by Nln, formation of BK-(1–5) [5]: enhanced hydrolysis of BK
hydrolysis of NT by Nln, formation of NT-(1–10) [5]: hydrolysis of NT by Nln was also enhanced

Molecule: N[C@@H](Cc1c[nH]cn1)C(=O)NCCc1c[nH]c2ccccc12 [Compound 9d, (S)-N-(2-(1H-Indol-3-yl)ethyl)-2-amino-3-(1H-imidazol-4-yl)-propanamide]
fraction unbound at 4 h, 500 ng/mL [1]: 0.14 ± 0.012
Papp A→B at 120 min, 10 μg/mL [2, 7]: 17.8 ×10⁻⁶ cm/s
increase in BBB permeability / brain penetration over hit compounds 1 and 4 [3]: 4–5 fold
effect on catalytic activity of TOP (human TOP): only exhibited inhibition at concentrations approaching 300 μM
effect on catalytic activity of NEP (human NEP): None of the three compounds showed appreciable inhibition
effect on catalytic activity of ACE2 (human ACE2): inhibition of ACE2 at high concentrations
effect on catalytic activity of ACE [4]: inhibition of ACE at high concentration
hydrolysis of BK by Nln, formation of BK-(1–5) [5]: enhanced hydrolysis of BK
hydrolysis of NT by Nln, formation of NT-(1–10) [5]: hydrolysis of NT by Nln was also enhanced

Molecule: N[C@@H](Cc1c[nH]cn1)C(=O)N[C@@H](Cc1c[nH]c2ccccc12)C(=O)O [Compound 4, His–Trp]
Papp A→B at 120 min, 10 μg/mL ([2]; CD-1, mouse): 5.33 ×10⁻⁶ cm/s

Molecule: N[C@H](Cc1c[nH]cn1)C(=O)NCCCc1ccccc1 [Compound 7b, (R)-2-Amino-3-(1H-imidazol-4-yl)-N-(3-phenylpropyl)-propanamide]
Amax, maximum % activation achieved (95% CI) (recombinant rat Nln; [6]): 281.8 (269.9 to 294.5) %

Molecule: COc1ccc(CCNC(=O)[C@H](N)Cc2c[nH]cn2)cc1 [Compound 4f, (R)-2-Amino-3-(1H-imidazol-4-yl)-N-(4-methoxyphenethyl)-propanamide]
Amax, maximum % activation achieved (95% CI) (recombinant rat Nln; [6]): 378.3 (350.5 to 411.9) %

Molecule: N[C@@H](Cc1c[nH]cn1)C(=O)NCc1cccc2ccccc12 [Compound 10c, (S)-2-Amino-3-(1H-imidazol-4-yl)-N-(naphthalen-1-ylmethyl)-propanamide]
Amax, maximum % activation achieved (95% CI) (recombinant rat Nln; [6]): 264 (256.3 to 272.6) %
increase in potency over the least active hit (recombinant rat Nln): > 30 fold
increase in potency over the most active hit (recombinant rat Nln): > 10 fold
increase in BBB permeability / brain penetration over hit compounds 1 and 4 [3]: 4–5 fold
effect on catalytic activity of TOP (human TOP): No appreciable inhibition
effect on catalytic activity of NEP (human NEP): None of the three compounds showed appreciable inhibition
effect on catalytic activity of ACE2 (human ACE2): no inhibition up to 300 μM
effect on catalytic activity of ACE [4]: no inhibition at the maximum concentration tested
hydrolysis of BK by Nln, formation of BK-(1–5) [5]: enhanced hydrolysis of BK
hydrolysis of NT by Nln, formation of NT-(1–10) [5]: hydrolysis of NT by Nln was also enhanced

The next lines start with the values.

Amax, maximum % activation achieved (95% CI) (recombinant rat Nln): 703.5 (588.9 to 915.6) %
Molecule: COc1ccc(CNC(=O)[C@H](N)Cc2cnc[nH]2)cc1 [Compound 5c, (R)-2-Amino-3-(1H-imidazol-4-yl)-N-(4-methoxybenzyl)-propanamide]

Nln activation, result in words (recombinant rat Nln): ameliorates activity
Amax, maximum % activation achieved (95% CI) (recombinant rat Nln; [6]): Inactive
A50, half maximal activation concentration (95% CI) (recombinant rat Nln; recombinant rat Nln, QFS […] μM, 37 °C, mean of n = 4, 95% CI in parentheses): Inactive
Molecule: (S)-tert-Butyl(1-((2-(1H-indol-3-yl)ethyl)amino)-3-(1H-imidazol-4-yl)-1-oxopropan-2-yl)carbamate [Compound 9b]

Amax, maximum % activation achieved (95% CI) (recombinant rat Nln): 152.2 (137.3 to 171.5) %
Molecule: N[C@@H](Cc1c[nH]cn1)C(=O)NCc1ccccc1 [Compound 5a, (S)-2-Amino-N-benzyl-3-(1H-imidazol-4-yl)propanamide]

Amax, maximum % activation achieved (95% CI) (recombinant rat Nln): 327.5 (309.7 to 348.2) %
Molecule: COc1cccc(CNC(=O)[C@@H](N)Cc2c[nH]cn2)c1 [Compound 5f, (S)-2-Amino-3-(1H-3l4-imidazol-4-yl)-N-(3-methoxybenzyl)-propanamide]

Amax, maximum % activation achieved (95% CI) (recombinant rat Nln): 428.8 (373 to 523.5) %
Molecule: COc1ccc(CNC(=O)[C@@H](N)Cc2c[nH]cn2)cc1 [Compound 5b, (S)-2-Amino-3-(1H-3l4-imidazol-4-yl)-N-(4-methoxybenzyl)-propanamide]

Amax, maximum % activation achieved (95% CI) (recombinant rat Nln): 477.1 (444 to 516) %
Molecule: COc1cccc(CNC(=O)[C@H](N)Cc2cnc[nH]2)c1 [Compound 5g, (R)-2-Amino-3-(1H-3l4-imidazol-4-yl)-N-(3-methoxybenzyl)-propanamide]
